Compound activity (PubChem BioAssay)
Hits are enriched below; roughly 4.1% of the tested compounds scored in any of these assays.
hERG rescue: hERG rescue from dofetilide block, primary screen, cell-based, CHO-hERG, FluxOR thallium flux, dofetilide IC70; Voltage-gated inwardly rectifying potassium channel KCNH2 (Homo sapiens), Q12809; dofetilide IC70 present; activation (rescue from dofetilide block), less the hit threshold, % at 10 µM; 0.51% of 310,000 active; AID 1511, 2009;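 active = activation above the mean of controls blocked by dofetilide plus 5 SD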;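 note: thallium influx through hERG after potassium depolarization seen as dye fluorescence rise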
Target sequence (Q12809 whole entry, looked up): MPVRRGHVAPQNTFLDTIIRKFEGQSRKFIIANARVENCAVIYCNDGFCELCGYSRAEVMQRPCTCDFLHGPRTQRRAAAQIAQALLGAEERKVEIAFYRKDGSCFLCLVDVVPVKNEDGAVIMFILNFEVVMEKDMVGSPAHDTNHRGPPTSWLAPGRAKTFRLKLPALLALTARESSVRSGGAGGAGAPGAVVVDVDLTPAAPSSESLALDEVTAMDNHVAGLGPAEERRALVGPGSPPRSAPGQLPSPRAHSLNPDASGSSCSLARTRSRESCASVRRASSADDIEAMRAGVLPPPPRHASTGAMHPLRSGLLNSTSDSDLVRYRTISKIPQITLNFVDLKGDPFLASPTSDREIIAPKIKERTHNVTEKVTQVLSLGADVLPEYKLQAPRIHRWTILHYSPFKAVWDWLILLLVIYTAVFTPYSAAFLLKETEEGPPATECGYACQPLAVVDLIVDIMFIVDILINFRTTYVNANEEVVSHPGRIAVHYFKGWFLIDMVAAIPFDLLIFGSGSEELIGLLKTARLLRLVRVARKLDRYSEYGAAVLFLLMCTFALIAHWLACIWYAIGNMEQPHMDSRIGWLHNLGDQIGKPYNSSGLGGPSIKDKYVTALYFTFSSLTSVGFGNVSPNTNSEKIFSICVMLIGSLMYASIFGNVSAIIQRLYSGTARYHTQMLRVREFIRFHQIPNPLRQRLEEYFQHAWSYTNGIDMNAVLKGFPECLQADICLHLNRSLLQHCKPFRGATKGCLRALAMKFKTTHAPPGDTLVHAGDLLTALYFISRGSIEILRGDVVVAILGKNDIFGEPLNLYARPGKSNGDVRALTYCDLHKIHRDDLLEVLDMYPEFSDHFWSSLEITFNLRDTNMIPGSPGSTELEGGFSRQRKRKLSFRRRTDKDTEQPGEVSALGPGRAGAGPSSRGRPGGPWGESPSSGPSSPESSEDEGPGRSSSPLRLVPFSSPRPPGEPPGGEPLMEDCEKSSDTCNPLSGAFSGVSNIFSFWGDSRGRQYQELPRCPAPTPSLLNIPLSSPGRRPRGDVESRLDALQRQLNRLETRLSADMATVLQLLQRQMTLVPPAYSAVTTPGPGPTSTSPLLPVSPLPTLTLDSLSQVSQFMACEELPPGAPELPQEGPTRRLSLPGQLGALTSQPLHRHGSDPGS
KCNK9 inh: KCNK9 potassium channel inhibitors, primary screen, HEK293 cells, thallium flux. Potassium channel subfamily K member 9 (Homo sapiens), Q9NPC2. FluxOR thallium flux fluorescence; hits give low values. B-score at 10 µM. 1.2% of 310,000 active. AID 488922, 2010;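 active = ratio B-score over 3 SD below the library mean, with starting fluorescence within 5 SD of its mean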;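 note: negative B-score means less thallium flux so channel inhibition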
KCNK3 inh: human KCNK3 channel inhibitors, primary screen, CHO cells, FluxOR thallium flux, B-score; Potassium channel subfamily K member 3 (Homo sapiens), O14649; AID 602410, 2012; FluxOR fluorescence; hits give low values; 0.84% of 340,000 active; B-score at 10 µM;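 active = B-score under library mean minus 4 SD, starting fluorescence ratio at most library mean plus 5 SD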;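 note: more negative B-score means stronger inhibition of thallium flux through KCNK3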
KCNQ1 act: potentiators or activators of KCNQ1 channel, primary screen, cell-based, thallium flux, high-throughput. Potassium voltage-gated channel subfamily KQT member 1 (Homo sapiens), P51787. CHO-K1 KCNQ1, thallium flux FluxOR fluorescence; hits give high values. B-score at 10 µM. 0.35% of 310,000 active. AID 2648, 2010;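 active = fluorescence ratio B-score, a plate-corrected score, at least three library SD, with initial intensity B-score within 5 SD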
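assay system = KCNQ1-transfected CHO-K1 cells | medium = assay buffer with matched DMSO | probe or stimulus = depolarizing K+/Tl+ stimulus, K2SO4 and Tl2SO4 each 12.5 mM in 5x stock | dosing = single dose | incubation = dye 90 min, compound 20 min, room temperature | detection = kinetic FluxOR fluorescence, 10 s baseline plus 110 s post-stimulus | evaluation = ratio B score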
KCC2 mod: KCC2 cotransporter modulators, thallium flux, primary screen, cell-based, HEK293 KCC2, FluoZin-2 fluorescence, MLSMR. KCC2 cells, thallium flux FluoZin-2 fluorescence. B-score of Tl+ flux slope (higher = more flux/activation; lower = inhibition) at 10 µM. AID 1456, 2008. 2.2% of 190,000 active;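 active = thallium flux slope and its plate-corrected score both differing from the plate sample mean at a set confidence after two filtering rounds, in either direction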;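 note: slope of fluorescence scaled to starting intensity during 10 to 20 s after thallium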
KCNQ1 inh: inhibitors of human KCNQ1 channel, primary screen, cell-based, thallium flux, high-throughput; CHO-K1 KCNQ1, FluxOR thallium flux fluorescence; hits give high values; AID 2642, 2010; 1.3% of 310,000 active; B-score at 10 µM;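 active = compounds whose thallium flux B-score, printed positive for inhibition, exceeds three library SD while starting fluorescence stays within three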;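 note: channel opened by potassium depolarization with thallium stimulus after 20 min compound exposure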
KCC2 sec1: KCC2 modulators in sodium-free buffer, confirmation, cell-based, HEK293 KCC2, thallium flux, secondary assay; shares compounds with KCC2 mod; FluoZin2 fluorescence; hits give high values; normalised thallium flux (F/F0 slope) at 10 µM; 15% of 3,700 active;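 active = thallium flux slope above the same plate's solvent-only control mean plus 3 SD; inconclusive = the two replicate wells disagree; inactive = no significant difference from solvent-only control wells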
KCC2 bumet counter: thallium flux persisting under bumetanide in KCC2 cells, confirmation, counter-screen for KCC2 modulator project, cell-based, HEK293 KCC2, FluoZin2, secondary assay 3; shares compounds with KCC2 mod; HEK293-KCC2 + bumetanide/ouabain; hits give high values; normalized thallium flux at 10 µM; 49% of 3,700 active;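 active = thallium entry rate above the same plate's blocked-transporter control wells by more than 3 SD; inconclusive = the two repeat wells disagree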;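 note: raw slope of fluorescence over initial fluorescence between 10 and 20 s after thallium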
KCC2 sec2: KCC2 modulators without ouabain present, confirmation, cell-based, HEK293 KCC2, thallium flux, FluoZin2, secondary assay 2; thallium flux FluoZin2 fluorescence; actives lie on both sides; F/F0 rise rate, 10–20 s post-thallium; 23% of 3,700 active; normalized thallium flux at 10 µM; shares compounds with KCC2 mod;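 active = thallium flux slope more than 3 SD above or below the plate's solvent-only control mean, mostly below; inconclusive = the two repeat wells disagreed; inactive = no significant shift from solvent-only controls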
HEK counter1: thallium flux modulation in parental HEK cells, confirmation, counter-screen for KCC2 modulator project, cell-based, counterscreen 1; shares compounds with KCC2 mod; HEK293 parental cells, thallium flux FluoZin2, ouabain; baseline-ratio fluorescence slope, 10–20 s after thallium; thallium flux rate (normalised fluorescence) at 10 µM; 46% of 3,700 active;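 active = thallium flux rate significantly above the same plate's solvent-only control wells, beyond their mean plus 3 SD; inconclusive = the two replicate wells gave conflicting results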
KCC2 retest ouab: KCC2 inhibitors and activators, ouabain retest, confirmation, HEK-KCC2 cells | AID 1717, 2009 | 48% of 3,700 active | HEK293-KCC2, thallium flux FluoZin2 fluorescence; bidirectional: low = inhibitor, high = activator | raw Tl+ flux slope (below DMSO = inhibition, above = activation) at 10 µM | shares compounds with KCC2 mod;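 active = thallium flux slope beyond 3 SD from same-plate DMSO control mean in most replicates, usually higher, sometimes lower; inconclusive = repeat tests gave conflicting results; inactive = no significant difference from controls in most replicates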;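 note: slope of initial-normalized fluorescence between seconds 10 and 20 after thallium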
HEK counter2: native HEK Tl+ uptake effects, second counter-screen – HEK cells, counterscreen 2, counter-screen for KCC2 modulator project, confirmation | shares compounds with KCC2 mod | HEK293 parental, thallium flux FluoZin-2 fluorescence slope | thallium flux slope at 10 µM | 33% of 3,700 active;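 active = thallium flux slope above the same plate's solvent-control mean plus 3 SD in both duplicate wells; inconclusive = duplicate wells that disagreed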;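 note: run without ouabain in cells lacking the KCC2 cotransporter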
Large screens that a line does not name were inactive (follow-up assays come after a bar, where shown).

C/C(=N\NC(=S)Nc1ccc(F)cc1)C1CC1	KCC2 mod 8.39 | KCC2 sec1 inactive | KCC2 bumet counter 0.0236 | KCC2 sec2 inactive | HEK counter1 0.0181 | KCC2 retest ouab 0.0277 | HEK counter2 0.0217
O=C(CSCc1ccc(Cl)cc1)Nc1cc([N+](=O)[O-])ccc1O	KCC2 mod -3.4 | KCC2 sec1 inactive | KCC2 bumet counter inactive | KCC2 sec2 0.022 | HEK counter1 0.0062 | KCC2 retest ouab 0.014 | HEK counter2 0.0083
O=C(c1ccc(CS(=O)Cc2ccccc2Cl)o1)N1CCN(C2CCCCC2)CC1 (stereo not drawn)	none (no result: KCC2 mod)
CCN(CC)CC#CCOC(=O)C(O)(c1ccccc1)C1CCCCC1 (stereo not drawn)	none | KCC2 sec1 inactive | KCC2 bumet counter inactive | KCC2 sec2 inactive | HEK counter1 inactive | KCC2 retest ouab inactive | HEK counter2 inactive
O=C(c1cc([N+](=O)[O-])ccc1Cl)N1CCN(c2ccccc2)CC1	none
CN(C)S(=O)(=O)c1ccc(C(=O)OCc2ccc([N+](=O)[O-])cc2)cc1	none
Cc1cc(C)c(S(=O)(=O)N2CCN(CCO)CC2)c(C)c1	none
COc1nc(N/N=C/c2ccc(-c3cccc([N+](=O)[O-])c3)o2)nc(N2CCOCC2)n1	none (no result: KCNK3 inh)
C/C(=N\NC(=S)NCc1ccccc1)c1ccc2ccccc2c1	KCC2 mod 6 | KCC2 sec1 inactive | KCC2 bumet counter 0.019 | KCC2 sec2 inactive | HEK counter1 0.0085 | KCC2 retest ouab inconclusive | HEK counter2 inactive
Cc1ccc(C(=O)CSc2nnc3c4ccccc4nc(C(C)(C)C)n23)cc1	KCC2 mod 16 | KCC2 sec1 0.014 | KCC2 bumet counter 0.043 | KCC2 sec2 inactive | HEK counter1 0.019 | KCC2 retest ouab 0.032 | HEK counter2 0.012
CCOc1cc(CNn2nnnc2N)cc(Cl)c1OCC(=O)NC(C)(C)C	none | KCC2 sec1 inactive | KCC2 bumet counter inactive | KCC2 sec2 inactive | HEK counter1 inactive | KCC2 retest ouab inactive | HEK counter2 inactive
COc1ccc(C/C(C)=N/NC(=S)Nc2ccccc2F)cc1	KCC2 mod 55 | KCC2 sec1 inactive | KCC2 bumet counter 0.036 | KCC2 sec2 inactive | HEK counter1 inconclusive | KCC2 retest ouab 0.039 | HEK counter2 inconclusive
